Reference: ChEMBL document CHEMBL3425439, “Disubstituted Bis-THF Moieties as New P2 Ligands in Nonpeptidal HIV-1 Protease Inhibitors (II)” (J Med Chem, 2015)

What follows are compounds tested on Human immunodeficiency virus 1 (assay: Ratio of EC50 for HIV-1 M3 harboring protease L10I, K20R, M36I, G48V, I62V, A71V, V82A, I93L mutant to EC50 for wild type HIV-1 3B). Conditions: not given.
Type: functional

Compound | Ratio EC50
CNC(=O)CO[C@H]1CO[C@@H]2OC[C@H](OC(=O)N[C@@H](Cc3ccccc3)[C@H](O)CN(CC(C)C)S(=O)(=O)c3ccc4nc(NC)oc4c3)[C@@H]21 | 0.1
CNc1nc2ccc(S(=O)(=O)N(CC(C)C)C[C@@H](O)[C@H](Cc3ccccc3)NC(=O)O[C@H]3CO[C@H]4OC[C@H](OCC(=O)N(C)C)[C@H]43)cc2o1 | 0.2
C=C(F)CO[C@H]1CO[C@@H]2OC[C@H](OC(=O)N[C@@H](Cc3ccccc3)[C@H](O)CN(CC(C)C)S(=O)(=O)c3ccc4nc(NC)oc4c3)[C@@H]21 | 1.4
CNc1nc2ccc(S(=O)(=O)N(CC(C)C)C[C@@H](O)[C@H](Cc3ccccc3)NC(=O)O[C@H]3CO[C@H]4OC[C@H](OCCC(F)(F)F)[C@H]43)cc2o1 | 1.6

Each compound was assayed on Human immunodeficiency virus 1 (assay: Antiviral activity against wild type HIV-1 3B infected in human MT4 cells assessed as inhibition of viral replication after 3 days by GFP reporter gene assay in presence of human serum). Conditions: Human immunodeficiency virus 1, 3B, MT4, 72 h.
Type: functional, organism-based

Compound | EC50
CNC(=O)CO[C@H]1CO[C@@H]2OC[C@H](OC(=O)N[C@@H](Cc3ccccc3)[C@H](O)CN(CC(C)C)S(=O)(=O)c3ccc4nc(NC)oc4c3)[C@@H]21 | 376 nM
CNc1nc2ccc(S(=O)(=O)N(CC(C)C)C[C@@H](O)[C@H](Cc3ccccc3)NC(=O)O[C@H]3CO[C@H]4OC[C@H](OCC(=O)N(C)C)[C@H]43)cc2o1 | 243 nM
C=C(F)CO[C@H]1CO[C@@H]2OC[C@H](OC(=O)N[C@@H](Cc3ccccc3)[C@H](O)CN(CC(C)C)S(=O)(=O)c3ccc4nc(NC)oc4c3)[C@@H]21 | 2.2 nM
CNc1nc2ccc(S(=O)(=O)N(CC(C)C)C[C@@H](O)[C@H](Cc3ccccc3)NC(=O)O[C@H]3CO[C@H]4OC[C@H](OCCC(F)(F)F)[C@H]43)cc2o1 | 8.2 nM

What follows are compounds tested on Human immunodeficiency virus 1 (assay: Antiviral activity against HIV-1 M1 harboring protease L10I, M46I, I64V, I84V, L90M, I93L mutant infected in human MT4 cells assessed as inhibition of viral replication after 3 days by GFP reporter gene assay). Conditions: Human immunodeficiency virus 1, M1, MT4, 72 h.
Type: functional, organism-based
Outline: (§1)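 Cell-based replication assay in MT4 cells carrying an LTR-GFP readout (HIV tat drives GFP). Serial compound concentrations were mixed with cells at 150 000 cells/mL and 200 CCID50 of virus, incubated 3 days at 37 °C, 5% CO2. Percent inhibition per concentration gave dose-response curves for EC50/pEC50. Run in quadruplicate. Mock-infected parallel cultures at the same concentrations gave CC50.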

Compound | EC50
CNC(=O)CO[C@H]1CO[C@@H]2OC[C@H](OC(=O)N[C@@H](Cc3ccccc3)[C@H](O)CN(CC(C)C)S(=O)(=O)c3ccc4nc(NC)oc4c3)[C@@H]21 | 151 nM
CNc1nc2ccc(S(=O)(=O)N(CC(C)C)C[C@@H](O)[C@H](Cc3ccccc3)NC(=O)O[C@H]3CO[C@H]4OC[C@H](OCC(=O)N(C)C)[C@H]43)cc2o1 | 102 nM
C=C(F)CO[C@H]1CO[C@@H]2OC[C@H](OC(=O)N[C@@H](Cc3ccccc3)[C@H](O)CN(CC(C)C)S(=O)(=O)c3ccc4nc(NC)oc4c3)[C@@H]21 | 0.8 nM
CNc1nc2ccc(S(=O)(=O)N(CC(C)C)C[C@@H](O)[C@H](Cc3ccccc3)NC(=O)O[C@H]3CO[C@H]4OC[C@H](OCCC(F)(F)F)[C@H]43)cc2o1 | 0.9 nM

What follows are compounds tested on Human immunodeficiency virus 1 (assay: Antiviral activity against wild type HIV-1 3B infected in human MT4 cells assessed as inhibition of viral replication after 3 days by GFP reporter gene assay). Conditions: Human immunodeficiency virus 1, 3B, MT4, 72 h.
Type: functional, organism-based
Outline: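 MT4 cells (150 000 cells/mL) were infected with wild-type HIV-1/LAI at 200 CCID50 across a compound concentration range. Plates were incubated 3 days at 37 °C and 5% CO2. Replication was read as GFP driven by HIV-tat binding LTR sequences. EC50 was taken from dose-response curves of percent inhibition, in quadruplicate. Mock-infected parallel cultures gave CC50 from reduced GFP.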

Compound | EC50
CNC(=O)CO[C@H]1CO[C@@H]2OC[C@H](OC(=O)N[C@@H](Cc3ccccc3)[C@H](O)CN(CC(C)C)S(=O)(=O)c3ccc4nc(NC)oc4c3)[C@@H]21 | 460 nM
CNc1nc2ccc(S(=O)(=O)N(CC(C)C)C[C@@H](O)[C@H](Cc3ccccc3)NC(=O)O[C@H]3CO[C@H]4OC[C@H](OCC(=O)N(C)C)[C@H]43)cc2o1 | 249 nM
C=C(F)CO[C@H]1CO[C@@H]2OC[C@H](OC(=O)N[C@@H](Cc3ccccc3)[C@H](O)CN(CC(C)C)S(=O)(=O)c3ccc4nc(NC)oc4c3)[C@@H]21 | 0.4 nM
CNc1nc2ccc(S(=O)(=O)N(CC(C)C)C[C@@H](O)[C@H](Cc3ccccc3)NC(=O)O[C@H]3CO[C@H]4OC[C@H](OCCC(F)(F)F)[C@H]43)cc2o1 | 0.5 nM

The compounds below were run on Human immunodeficiency virus 1 (assay: Antiviral activity against HIV-1 M2 harboring protease L10I, I13V, M46I, I50V, L63P, L76V mutant infected in human MT4 cells assessed as inhibition of viral replication after 3 days by GFP reporter gene assay). Conditions: Human immunodeficiency virus 1, M2, MT4, 72 h.
Type: functional, organism-based
Outline: as §1

Compound | EC50
CNC(=O)CO[C@H]1CO[C@@H]2OC[C@H](OC(=O)N[C@@H](Cc3ccccc3)[C@H](O)CN(CC(C)C)S(=O)(=O)c3ccc4nc(NC)oc4c3)[C@@H]21 | 204 nM
CNc1nc2ccc(S(=O)(=O)N(CC(C)C)C[C@@H](O)[C@H](Cc3ccccc3)NC(=O)O[C@H]3CO[C@H]4OC[C@H](OCC(=O)N(C)C)[C@H]43)cc2o1 | 83.8 nM
C=C(F)CO[C@H]1CO[C@@H]2OC[C@H](OC(=O)N[C@@H](Cc3ccccc3)[C@H](O)CN(CC(C)C)S(=O)(=O)c3ccc4nc(NC)oc4c3)[C@@H]21 | 2.3 nM
CNc1nc2ccc(S(=O)(=O)N(CC(C)C)C[C@@H](O)[C@H](Cc3ccccc3)NC(=O)O[C@H]3CO[C@H]4OC[C@H](OCCC(F)(F)F)[C@H]43)cc2o1 | 2.8 nM

What follows are compounds tested on Human immunodeficiency virus 1 (assay: Antiviral activity against HIV-1 M3 harboring protease L10I, K20R, M36I, G48V, I62V, A71V, V82A, I93L mutant infected in human MT4 cells assessed as inhibition of viral replication after 3 days by GFP reporter gene assay). Conditions: Human immunodeficiency virus 1, M3, MT4, 72 h.
Type: functional, organism-based
Outline: as §1

Compound | EC50
CNC(=O)CO[C@H]1CO[C@@H]2OC[C@H](OC(=O)N[C@@H](Cc3ccccc3)[C@H](O)CN(CC(C)C)S(=O)(=O)c3ccc4nc(NC)oc4c3)[C@@H]21 | 68.5 nM
CNc1nc2ccc(S(=O)(=O)N(CC(C)C)C[C@@H](O)[C@H](Cc3ccccc3)NC(=O)O[C@H]3CO[C@H]4OC[C@H](OCC(=O)N(C)C)[C@H]43)cc2o1 | 50.4 nM
C=C(F)CO[C@H]1CO[C@@H]2OC[C@H](OC(=O)N[C@@H](Cc3ccccc3)[C@H](O)CN(CC(C)C)S(=O)(=O)c3ccc4nc(NC)oc4c3)[C@@H]21 | 0.5 nM
CNc1nc2ccc(S(=O)(=O)N(CC(C)C)C[C@@H](O)[C@H](Cc3ccccc3)NC(=O)O[C@H]3CO[C@H]4OC[C@H](OCCC(F)(F)F)[C@H]43)cc2o1 | 0.8 nM

What follows are compounds tested on Human immunodeficiency virus 1 (assay: Ratio of EC50 for HIV-1 M2 harboring protease L10I, I13V, M46I, I50V, L63P, L76V mutant to EC50 for wild type HIV-1 3B). Conditions: not given.
Type: functional

Compound | Ratio EC50
CNC(=O)CO[C@H]1CO[C@@H]2OC[C@H](OC(=O)N[C@@H](Cc3ccccc3)[C@H](O)CN(CC(C)C)S(=O)(=O)c3ccc4nc(NC)oc4c3)[C@@H]21 | 0.4
CNc1nc2ccc(S(=O)(=O)N(CC(C)C)C[C@@H](O)[C@H](Cc3ccccc3)NC(=O)O[C@H]3CO[C@H]4OC[C@H](OCC(=O)N(C)C)[C@H]43)cc2o1 | 0.3
C=C(F)CO[C@H]1CO[C@@H]2OC[C@H](OC(=O)N[C@@H](Cc3ccccc3)[C@H](O)CN(CC(C)C)S(=O)(=O)c3ccc4nc(NC)oc4c3)[C@@H]21 | 6.1
CNc1nc2ccc(S(=O)(=O)N(CC(C)C)C[C@@H](O)[C@H](Cc3ccccc3)NC(=O)O[C@H]3CO[C@H]4OC[C@H](OCCC(F)(F)F)[C@H]43)cc2o1 | 5.9

The compounds below were run on Human immunodeficiency virus 1 (assay: Ratio of EC50 for HIV-1 M1 harboring protease L10I, M46I, I64V, I84V, L90M, I93L mutant to EC50 for wild type HIV-1 3B). Conditions: not given.
Type: functional

Compound | Ratio EC50
CNC(=O)CO[C@H]1CO[C@@H]2OC[C@H](OC(=O)N[C@@H](Cc3ccccc3)[C@H](O)CN(CC(C)C)S(=O)(=O)c3ccc4nc(NC)oc4c3)[C@@H]21 | 0.3
CNc1nc2ccc(S(=O)(=O)N(CC(C)C)C[C@@H](O)[C@H](Cc3ccccc3)NC(=O)O[C@H]3CO[C@H]4OC[C@H](OCC(=O)N(C)C)[C@H]43)cc2o1 | 0.4
C=C(F)CO[C@H]1CO[C@@H]2OC[C@H](OC(=O)N[C@@H](Cc3ccccc3)[C@H](O)CN(CC(C)C)S(=O)(=O)c3ccc4nc(NC)oc4c3)[C@@H]21 | 1.2
CNc1nc2ccc(S(=O)(=O)N(CC(C)C)C[C@@H](O)[C@H](Cc3ccccc3)NC(=O)O[C@H]3CO[C@H]4OC[C@H](OCCC(F)(F)F)[C@H]43)cc2o1 | 1.9
